# Screening data deposited in PubChem by Johns Hopkins Ion Channel Center.
# A selection: hits, their analogues and other compounds. The true share with any hit is near 2.3%.
# TRPC4 PAM: positive allosteric modulators of TRPC4, primary screen, cell-based, mouse TRPC4beta, HEK293 mu-opioid, Fluo-4 calcium; DAMGO EC20, Fluo-4 Ca2+ flux; hits give high values; B-score at 10 µM; 310,000 compounds, 0.42% hits; AID 2227, 2009;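 active = B-score of calcium response area above 5 SD of library B-scores, with initial fluorescence ratio within 5 SD of library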;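 note: B-score of integrated fluorescence ratio over time as area under calcium response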
# Target sequence (Q9QUQ5 whole entry, looked up): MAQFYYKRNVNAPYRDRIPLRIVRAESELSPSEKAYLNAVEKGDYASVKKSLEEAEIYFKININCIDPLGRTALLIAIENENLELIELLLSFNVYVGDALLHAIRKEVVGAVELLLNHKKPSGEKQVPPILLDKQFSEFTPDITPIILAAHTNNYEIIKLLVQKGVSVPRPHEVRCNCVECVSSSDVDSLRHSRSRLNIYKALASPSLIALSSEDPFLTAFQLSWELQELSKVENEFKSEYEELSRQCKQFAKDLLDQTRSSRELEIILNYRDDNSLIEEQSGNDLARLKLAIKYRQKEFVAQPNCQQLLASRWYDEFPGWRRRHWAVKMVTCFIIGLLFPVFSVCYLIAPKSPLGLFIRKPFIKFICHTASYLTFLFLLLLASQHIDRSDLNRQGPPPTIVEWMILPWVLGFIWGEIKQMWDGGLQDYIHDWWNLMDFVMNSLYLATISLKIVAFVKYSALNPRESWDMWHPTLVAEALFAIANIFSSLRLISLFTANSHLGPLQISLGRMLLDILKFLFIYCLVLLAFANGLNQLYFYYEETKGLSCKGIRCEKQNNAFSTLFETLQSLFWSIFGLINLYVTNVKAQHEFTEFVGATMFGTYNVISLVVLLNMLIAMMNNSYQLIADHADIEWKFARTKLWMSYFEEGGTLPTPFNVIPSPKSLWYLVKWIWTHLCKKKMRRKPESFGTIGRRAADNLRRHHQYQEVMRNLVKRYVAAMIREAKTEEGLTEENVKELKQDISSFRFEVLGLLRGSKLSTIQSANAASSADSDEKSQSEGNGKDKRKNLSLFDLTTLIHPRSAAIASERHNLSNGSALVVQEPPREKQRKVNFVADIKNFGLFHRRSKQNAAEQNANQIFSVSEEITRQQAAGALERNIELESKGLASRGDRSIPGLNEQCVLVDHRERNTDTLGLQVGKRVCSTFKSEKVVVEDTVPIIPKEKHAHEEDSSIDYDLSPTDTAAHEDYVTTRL
# TRPC6 act: mouse TRPC6 channel activators, primary screen, cell-based, HEK293, membrane potential dye. HEK293-TRPC6 membrane potential dye fluorescence; hits give high values. B-score at 10 µM. 310,000 compounds, 0.13% hits;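 active = B-score of the integrated fluorescence ratio above library mean plus 3 SD, and starting fluorescence ratio within library mean plus 5 SD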;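 note: higher score means more depolarization so channel activation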
# TRPC4 block: inhibitors of mouse TRPC4 channel, primary screen, Fluo4 calcium, HEK293 TRPC4beta/mu-opioid cells; DAMGO-evoked Fluo4 calcium flux; hits give low values; B-score at 10 µM; 300,000 compounds, 0.39% hits; AID 2247, 2010; Short transient receptor potential channel 4 (Mus musculus), Q9QUQ5;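 active = B-score over 3 SD under the library average, no early fluorescence shift, positive overall ratio signal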
#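 Assay system – HEK293 line stably carrying TRPC4beta and mu-opioid receptor · Doses – single dose · Detection – Fluo4 calcium-dye fluorescence, kinetic read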
# TRPC6 inhibitor: mouse TRPC6 channel inhibitors, primary screen, cell-based, HEK293, membrane potential dye. Short transient receptor potential channel 6 (Mus musculus), Q61143. ACh-evoked depolarization; hits give low values. B-score at 10 µM. 310,000 compounds, 1.1% hits. AID 2553, 2010;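 active = B-score under library mean minus 3 SD, initial fluorescence not abnormally high, positive integrated signal ratio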;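 note: B-score derived from integrated fluorescence ratio over the kinetic read; more negative B-score means stronger inhibition of depolarization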
# TRPC4 agonist: activators of mouse TRPC4 channel, primary screen, Fluo4 calcium, HEK293 TRPC4beta/mu-opioid cells. Short transient receptor potential channel 4 (Mus musculus), Q9QUQ5. Fluo4 calcium fluorescence; hits give high values. B-score at 10 µM. 310,000 compounds, 0.49% hits. AID 2237, 2010;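 active = B-score above 5 SD of library B-scores, and initial fluorescence ratio not above library mean plus 5 SD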;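 note: positive B-score marks a calcium rise read as TRPC4 activation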
#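 system = HEK293 cells stably co-expressing mouse TRPC4beta and mu-opioid receptor | schedule = Fluo4 dye loading 45 min at room temperature, 110 s recording | measure = B-scored integrated calcium fluorescence ratio | signal = Fluo4 calcium-sensitive dye fluorescence, kinetic, 1 Hz baseline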
# TRPC4 spec 2: second selectivity test of TRPC6 inhibitors: effect on mouse TRPC4; AID 2776; 920 compounds, 42% hits; HEK293 TRPC4/MOR, membrane potential dye fluorescence; channel activated by saturating DAMGO dose; shares compounds with TRPC6 inhibitor; inhibition, % at 10 µM;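 active = compounds whose fluorescence signal differed from control wells by over 3 SD, either direction, in both duplicate plates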
# TRPC4 spec: mouse TRPC4 modulation by TRPC6 hits, confirmation, selectivity assay for TRPC6 inhibitor project, cell-based, HEK293 TRPC4/mu-opioid, membrane potential dye; shares compounds with TRPC6 inhibitor; membrane potential fluorescence; activity change, negative = inhibition, % at 10 µM; 920 compounds, 61% hits;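 active = rise or fall in signal beyond 3 SD of buffer-only wells in both replicate plates, either sign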;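 note: integrated kinetic ratio of fluorescence range over baseline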
# HEK293 MPD ctr 2-1: nonspecific membrane potential effects, parental HEK293, confirmation, counter-screen for TRPC6 inhibitor project, cell-based, second counter screen; shares compounds with TRPC6 inhibitor; parental HEK293 membrane potential dye fluorescence; maximal acetylcholine challenge after compound addition; signal change vs control, % at 10 µM; 920 compounds, 31% hits; AID 2779, 2010;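 active = membrane potential signal moving either way by over 3 SD of the maximum-effect control, in both duplicate plates, meaning non-specific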
# HEK293 MPD ctr-1: membrane potential modulation in parental HEK293, confirmation, counter-screen for TRPC6 inhibitor project, cell-based; shares compounds with TRPC6 inhibitor; 920 compounds, 60% hits; membrane potential signal change, % at 10 µM; parental HEK293 membrane potential dye fluorescence;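 active = membrane potential signal shifting up or down by more than 3 SD of buffer-only wells, on both duplicate plates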
# HEK293 MPD ctr-2: parental HEK293 membrane potential modulation, confirmation, counter-screen for TRPC6 modulator project, cell-based; 2,400 compounds, 51% hits; shares compounds with TRPC6 inhibitor; membrane potential dye fluorescence; AID 488924, 2010; membrane potential signal change, % at 10 µM;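 active = membrane potential signal moves up or down beyond 5 SD from buffer-only wells, on both duplicate plates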
# HEK293 MPD ctr 2-2: parental HEK293 nonspecific activity of TRPC6 modulators, second screen | shares compounds with TRPC6 inhibitor | membrane potential dye fluorescence; after compound, maximal acetylcholine stimulation | inhibition, % at 10 µM | 2,400 compounds, 14% hits | AID 488926;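 active = membrane potential signal drops by more than 5 SD from the mean control signal, in both duplicate plates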;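 note: plate controls were acetylcholine ECmax control wells for no effect and buffer only wells for full effect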
# TRPC4/MOR mod: TRPC4 modulation by TRPC6 hit compounds, confirmation, selectivity assay for TRPC6 modulator project, cell-based, HEK293 TRPC4/mu-opioid, membrane potential dye, mouse | percent change from control (negative = decrease, positive = increase), % at 10 µM | AID 488927, 2010 | membrane potential fluorescence | 2,400 compounds, 69% hits | shares compounds with TRPC6 inhibitor;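 active = membrane potential signal moved up or down beyond 5 SD of buffer control wells, in both duplicate plates, actives on both sides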;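 note: plate controls were assay buffer wells for no effect and DAMGO maximal-effect wells for full effect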
# TRPC4 ctr inh 2: second check of whether TRPC6 modulators also affect mouse TRPC4; shares compounds with TRPC6 inhibitor; HEK293 TRPC4/mu-opioid, membrane potential dye fluorescence; stimulated with maximal-effect DAMGO; inhibition, % at 10 µM; 2,400 compounds, 55% hits;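 active = drop in membrane potential signal beyond 5 SD of the control wells in both duplicate plates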;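 note: TRPC4 counter screen for TRPC6 hits run under conditions tuned for TRPC6 not TRPC4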
# TRPC6 block conf: mouse TRPC6 channel inhibitors, confirmation, HEK293 cells, membrane potential dye, duplicate; 3,300 compounds, 43% hits; inhibition, % at 10 µM; ACh-evoked depolarization; shares compounds with TRPC6 inhibitor;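 active = fluorescence ratio falls more than 5 SD below the full-stimulation control mean, in both duplicate runs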;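 note: integrated fluorescence ratio of peak minus minimum over baseline after agonist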
# TRPC6 act confirm: mouse TRPC6 channel activators, confirmation, HEK293 cells, membrane potential dye, duplicate; 2,800 compounds, 11% hits; HEK293-TRPC6 membrane potential dye fluorescence, FDSS; activation, % at 10 µM; shares compounds with TRPC6 inhibitor; AID 488961, 2010;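 active = ratio signal rise beyond 5 SD above unstimulated control wells' mean, seen in both duplicate runs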;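 note: plate controls were buffer EC0 wells for no effect and acetylcholine ECmax response for full effect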
# Starred values were filed as active, the others as inactive; i = inactive; x = not tested or not shown.
SMILES,TRPC4 PAM,TRPC6 act,TRPC4 block,TRPC6 inhibitor,TRPC4 agonist,HEK293 MPD ctr-2,HEK293 MPD ctr 2-2,TRPC4/MOR mod,TRPC4 ctr inh 2,TRPC6 block conf,TRPC6 act confirm,others
COc1cccc(-c2c(C(=O)N/N=C(\C)c3ccc(Cl)s3)nnn2-c2nonc2N)c1,i,i,i,i,i,x,x,x,x,x,x,
COc1ccccc1NC(=O)CSc1ccc(-c2ccc(-n3cccn3)cc2)nn1,i,i,i,i,i,x,x,x,x,x,x,
C[n+]1ccc(/C=C/c2ccc(Br)cc2)cc1,i,i,i,-5.2*,i,-77.5%*,i,i,35.5%*,i,i,
CN(C)c1ccc(-c2ccc3c(=O)c4ccccc4n(C)c3c2)cn1,i,i,i,i,i,x,x,x,x,x,x,
Cc1ccc(OCc2cc(C(=O)N3CC4C[C@@H]5CC3C[C@H](C4)C5)no2)cc1C,i,i,i,i,i,x,x,x,x,x,x,
CN(C)c1cc[n+](CC(=O)Nc2ccc(Oc3ccccc3)cc2)cc1,i,i,i,-6.27*,i,i,i,-10.5%*,i,i,i,
COc1ccc(-n2c(-c3ccc(Br)cc3)nc(=S)c3c2CCCC3)cc1,i,i,i,i,i,x,x,x,x,x,x,
O=C(NCC1CCCO1)[C@@H]1CSC2c3ccccc3C(=O)N21 (some centres not stated),i,i,i,-5.39*,i,i,i,i,i,i,i,
CCOC(=O)Cn1c(C)cc(=O)c2cccc(C)c21,i,i,i,-7.7*,i,-270.0%*,i,-44.5%*,39.5%*,i,i,
Cc1cccn2c(=O)c3cc(C(=O)NCCN4CCOCC4)c(=N)n(Cc4ccc(F)cc4)c3nc12,i,i,i,-5.59*,i,i,93.5%*,i,i,i,i,
CC1(C)Cc2nc3oc4c(=O)n(CC(=O)Nc5ccc(Cl)cc5)cnc4c3cc2CO1,i,i,i,-8.32*,i,x,x,x,x,i,i,TRPC4 spec 2=i;TRPC4 spec=i;HEK293 MPD ctr 2-1=i;HEK293 MPD ctr-1=i
Cc1ccc(-c2c[n+]3c(n2-c2ccccc2)SCC3)cc1,i,i,i,-5.41*,i,i,i,-11.0%*,i,i,i,
CCCCC/C(=N\NC(=O)Nc1ccccc1)c1ccccc1,i,i,i,i,i,x,x,x,x,x,x,
Cc1cccc(CNc2ncc(-c3cccc([N+](=O)[O-])c3)n2C)c1,i,i,i,-5.87*,i,-74.5%*,i,-26.0%*,57.0%*,i,i,
Cc1cc(NC(=O)C(C)Oc2ccc(Cl)cc2Cl)no1 (configuration not stated),i,i,i,i,i,x,x,x,x,x,x,
CN(C)CCCN(C(=O)/C=C/c1cccs1)c1nc2c(F)cccc2s1,i,i,i,-7.06*,i,x,x,x,x,i,i,TRPC4 spec 2=i;TRPC4 spec=i;HEK293 MPD ctr 2-1=i;HEK293 MPD ctr-1=i
Cc1ccc(C)c(/C=N/Nc2nc3ccccc3c(=O)n2O)c1,i,i,i,i,i,x,x,x,x,x,x,
Cc1ccc(C(=O)NCCNC(=O)c2ccco2)cn1,i,i,i,i,i,x,x,x,x,x,x,
COc1ccc(-n2c(C)cc(/C=C3\C(=N)N4N=C(CC(=O)N5CCOCC5)SC4=NC3=O)c2C)c(OC)c1,i,i,i,i,i,x,x,x,x,x,x,
COc1ccc(C(=O)N/C(=C\c2cn(C)c3ccccc23)C(=O)OCCN(C)C)cc1,i,i,i,-6.08*,i,i,i,i,53.0%*,45.0%*,i,
S=C1N(c2ccccc2)C(c2ccc(Cl)cc2)N2CCCN12 (configuration not stated),i,i,i,-8.74*,i,x,x,x,x,67.9%*,i,TRPC4 spec 2=i;TRPC4 spec=i;HEK293 MPD ctr 2-1=30.0%*;HEK293 MPD ctr-1=i
Cc1cc(C)n2nc(C(=O)N/N=C/c3ccccc3Cl)nc2n1,i,i,i,i,i,x,x,x,x,x,x,
Oc1ccc(CN2CCc3ccccc3C2)c2cccnc12,i,i,-5*,-7.32*,i,x,x,x,x,i,i,TRPC4 spec 2=49.0%*;TRPC4 spec=2.4%*;HEK293 MPD ctr 2-1=i;HEK293 MPD ctr-1=5.0%*
